Columns and labels:
[1] = target: T1, 3-hydroxy-3-methylglutaryl-coenzyme A reductase (Mus musculus) (UniProt Q01237); experiment: In Vitro evaluation for the CF1 liver enzyme activity on HMG CoA reductase at concentration 200 uM
T1 sequence (whole entry): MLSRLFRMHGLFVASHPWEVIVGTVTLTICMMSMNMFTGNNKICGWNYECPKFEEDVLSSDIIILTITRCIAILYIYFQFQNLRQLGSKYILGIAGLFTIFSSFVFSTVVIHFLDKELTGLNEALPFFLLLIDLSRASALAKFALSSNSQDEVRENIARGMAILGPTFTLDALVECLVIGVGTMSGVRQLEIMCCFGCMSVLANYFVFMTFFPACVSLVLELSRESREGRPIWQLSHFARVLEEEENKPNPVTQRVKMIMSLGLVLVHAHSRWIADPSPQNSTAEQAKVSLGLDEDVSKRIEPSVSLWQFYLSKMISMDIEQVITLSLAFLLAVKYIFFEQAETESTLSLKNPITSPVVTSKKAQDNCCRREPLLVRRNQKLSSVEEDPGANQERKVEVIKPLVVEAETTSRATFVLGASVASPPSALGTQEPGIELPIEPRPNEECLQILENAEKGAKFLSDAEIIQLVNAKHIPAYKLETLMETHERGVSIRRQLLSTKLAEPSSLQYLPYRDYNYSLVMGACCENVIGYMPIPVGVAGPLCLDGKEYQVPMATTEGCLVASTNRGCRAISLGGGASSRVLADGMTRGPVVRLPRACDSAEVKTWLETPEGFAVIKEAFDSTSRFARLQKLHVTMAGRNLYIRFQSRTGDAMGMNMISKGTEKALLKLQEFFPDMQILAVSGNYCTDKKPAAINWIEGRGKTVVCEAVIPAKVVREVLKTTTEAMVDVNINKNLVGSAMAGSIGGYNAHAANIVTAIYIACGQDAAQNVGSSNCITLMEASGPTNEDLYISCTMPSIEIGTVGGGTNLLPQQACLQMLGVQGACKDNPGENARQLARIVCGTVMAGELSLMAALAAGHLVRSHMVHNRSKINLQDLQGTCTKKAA
In short: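 Liver was taken from CF1 male mice and made into 10% homogenates, which were incubated with test compound at 50, 100 or 200 µM. Each enzyme was assayed by its literature method, and protein was measured by Lowry. N = 6. Activity is expressed as % of untreated control ± SD.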

[2] = system: Mus musculus; experiment: Compound was evaluated for the hypolipidemic activity in CF1 male mice at a dose of 20 mg/kg orally for Serum cholesterol at 9th day; type: functional; settings: route oral
In short: (§1)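 CF1 male mice received the agent orally in 1% CMC at 10–60 mg/kg per day. Tail-vein blood was taken on days 9 and 16. Serum cholesterol was measured by modified Liebermann–Burchard on duplicate 25-µL samples, and serum triglyceride on day 16 in duplicate 50-µL samples. Values are % of vehicle control, mean ± SD, N = 6; Student's t test.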

[3] = system: Mus musculus; experiment: Compound was evaluated for the hypolipidemic activity in CF1 male mice at a dose of 20 mg/kg orally for Serum triglyceride at 16th day; type: functional; settings: route oral; in short: as §1
[4] = system: Mus musculus; experiment: In Vivo effect for the hypolipidemic activity on Hepatic lipoprotein lipase in CF1 mice after 16 days administered orally at a dose of 20 mg/kg; type: functional; settings: route oral
In short: (§2)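 CF1 male mice are dosed orally at 10–60 mg/kg per day for 16 days, with 1% CMC as the control vehicle. Liver is homogenized at 10% in 0.25 M sucrose + 0.001 M EDTA, pH 7.2. Enzymes are assayed by literature methods, with Lowry protein. Activity is given as % of control (X ± SD, N = 6), with p from Student's t test.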

[5] = species: Mus musculus; experiment: In Vitro evaluation for the CF1 liver enzyme activity on Mitochondrial citrate exchange at concentration 100 uM; type: functional
In short: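 Mouse liver enzymes assayed in vitro on 10% homogenates of CF1 male mouse liver, with test drug added at 50–200 μM. Each enzyme follows a published procedure. Protein is measured by Lowry. Activity is given as % of untreated control (X ± SD, N = 6).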

[6] = system: Rattus norvegicus; experiment: Compound was evaluated for the hypolipidemic activity at 20 mg/kg per day orally for 14 days on cholesterol content in rat feces.; type: functional; settings: route oral
In short: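 Male Sprague–Dawley rats were dosed orally for 14 days. Liver, small intestine and a 24-h fecal collection were lipid-extracted. Extracts were assayed for cholesterol (modified Liebermann–Burchard), triglyceride (enzymatic kit), neutral lipids, phospholipids and protein. Values are % of 1% CMC vehicle control, mean ± SD, N = 6.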

[7] = system: Mus musculus; experiment: In Vivo effect for the hypolipidemic activity on phosphatidate phosphohydrolase in CF1 mice after 16 days administered orally at a dose of 40 mg/kg; type: organism-based; design: dose 40 mg/kg; in short: as §2

Control [1]: 105%
SMILES: COc1ccc(C2C(=O)c3ccccc3C2=O)cc1 [ANISINDIONE]
Control [2]: 67%
Control [3]: 48%
Control [4]: 82%
Control [5]: 38%
Control [6]: 187%
Control [7]: 57%

— ChEMBL document CHEMBL1123129, “Hypolipidemic activity of indan-1,3-dione derivatives in rodents” (J Med Chem, 1985)
